Screening data (PubChem)
Shown are actives, neighbours in structure and some others; about 2% of the full set was active somewhere.
TbHK1 inh: Trypanosoma brucei hexokinase 1 inhibitors, primary screen, biochemical, G6PDH-coupled NADH absorbance, MLSCN library | hexokinase 1 [Trypanosoma brucei] | recombinant TbHK1, G6PDH-coupled NADH A340 | inhibition, % at 10 µM | actives 0.11% (n = 220,000) | AID 1430, 2008;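 active = inhibition of 50% or more in the single-dose primary screen; inactive = inhibition below 50%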
RBBP9 inhibitor: human RBBP9 inhibitors, primary screen, biochemical, fluorescence polarization, FP-Rh probe, HTS | Serine hydrolase RBBP9 (Homo sapiens), O75884 | actives 0.2% (n = 220,000) | inhibition, % at 7.94 µM | recombinant RBBP9;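 active = inhibition above the campaign mean of all tested compounds plus 3 SD, cut at about 14% in these data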;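 note: plate controls were DMSO wells with RBBP9 for no effect and wells lacking RBBP9 protein for full effect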
Target sequence (O75884 whole entry, looked up): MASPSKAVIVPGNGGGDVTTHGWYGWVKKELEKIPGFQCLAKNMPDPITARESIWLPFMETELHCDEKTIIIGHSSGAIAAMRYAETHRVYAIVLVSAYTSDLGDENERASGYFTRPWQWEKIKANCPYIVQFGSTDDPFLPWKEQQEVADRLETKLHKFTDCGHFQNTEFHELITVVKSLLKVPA
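Test system: recombinant human RBBP9. Quantity: 2.5 µM RBBP9 dispensing solution, before mixing. Detection: FP readout at 525/598 nm. Reagent: Serine-hydrolase probe FP-Rh, 375 nM pre-mixing. Measure: % inhibition. Control set: DMSO-treated enzyme wells and wells lacking RBBP9. Buffer or medium: Tris-NaCl-Pluronic buffer, pH 8.0. Times: preincubation 30 min plus labeling 45 min at 25 °C.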
TNF death inh: inhibitors of TNF-alpha triggered necroptosis, primary screen, cell-based, Jurkat FADD-/-, single concentration | activation (protection from cell death), % at 10 µM | AID 463075, 2010 | actives 0.068% (n = 220,000) | Jurkat FADD-/- TNF necroptosis rescue, ATP luminescence, 24 h; 0 = TNF only, 100 = no-TNF cells;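 active = activation, meaning protection from cell death, of at least 50% relative to plate controls; inactive = activation below 50%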;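 note: necroptosis triggered by 40 ng/mL TNF-alpha added together with compound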
Hep lipid drop: inhibitors of hepatocyte lipid droplet formation, primary screen, imaging, high-throughput imaging, BODIPY stain; actives 0.4% (n = 240,000); inhibition, % at 6.5 µM; AML12 mouse hepatocytes, oleate lipid droplets; AID 1656, 2009;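 active = lipid droplet intensity inhibited by at least 50%, with more than 500 cells counted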
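Assay system: AML12 hepatocytes (mouse) / Also added: 100 µM oleic acid challenge / Times: overnight treatment with compound plus oleate / Detection: high-content imaging of BODIPY-stained droplets and DAPI nuclei / Evaluation: % inhibition of lipid droplet signal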
L929 necroptosis: inhibitors of zVAD-triggered necroptosis, primary screen, L929 cells; viability rescue, % at 10 µM; actives 0.38% (n = 220,000); L929 zVAD necroptosis rescue, ATP luminescence, 24 h; with zVAD 60 µM;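 active = activation, scaled between plate controls, above about 75%, limit read from the data; inactive = activation under that limit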;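 note: 0% = zVAD with DMSO and 100% = DMSO alone without zVAD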
M18AAP inhibitor: PfM18AAP inhibitors, malaria aminopeptidase, primary screen, biochemical, QFRET, recombinant enzyme; M18 aspartyl aminopeptidase (Plasmodium falciparum 3D7); H-Glu-NHMec fluorogenic cleavage; inhibition, % at 7.35 µM; actives 1.2% (n = 290,000); AID 1822, 2009;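 active = inhibition above the campaign mean inhibition over all tested compounds plus 3 SD, cut at about 28% in these data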;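 note: 0% = plate median of test compound wells and 100% = 2 mM ZnCl2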
* hit, by the source's call; . = no result given.

SMILES | TbHK1 inh | RBBP9 inhibitor | TNF death inh | Hep lipid drop | L929 necroptosis | M18AAP inhibitor
COc1ccccc1NS(=O)(=O)c1cccc(-n2c(O)c(C=Nc3ccccc3C(=O)O)c3ccccc3c2=O)c1 | 13.7 | -6.3 | -10.5 | 51.6* | 0.4 | -2.2
NC(=O)c1nn(CC(=O)Nc2ccc3c(c2)OCO3)cc1[N+](=O)[O-] | 0.0 | -7.5 | -0.2 | -7.4 | 1.2 | -0.4
CN1CCc2c(sc(/N=C/c3cc(Cl)ccc3O)c2C#N)C1 | -18.5 | -2.6 | -1.3 | 8.5 | 0.6 | 4.7
CCn1c(=O)n(CC)c2cc(N3CCCC3)c(NC(=O)c3cccc(C)c3)cc21 | . | . | . | 8.0 | . | 27.1
CCOc1ccc(C(=O)Nn2cnnc2)cc1OCC | -10.4 | -1.2 | -0.4 | -1.2 | -0.5 | 29.0*
COc1ccc(Cl)cc1NC(=O)c1nc2nc(C)cc(C(F)F)n2n1 | -7.0 | -4.5 | -0.6 | . | 4.9 | 4.6
CC(=O)c1sc(Nc2ccc(C)cc2)nc1C | -12.3 | -4.9 | 0.9 | 3.6 | -0.7 | 7.9
Cc1ccc(S(=O)(=O)NC(=O)c2cc(C)n(-c3ccc(N(C)C)cc3)c2C)cc1 | -0.5 | -4.7 | -1.7 | -7.1 | -0.5 | 25.0
COc1ccc(N2CCOCC2)c(NC(=O)c2ccc3c(c2)OCO3)c1 | . | . | . | -10.6 | . | 5.1
Cc1cc(OCC(=O)C(C)(C)C)c2c(-c3ccccc3)cc(=O)oc2c1 | . | . | . | -14.0 | . | -3.4
COc1cccc(OC)c1OCCN(C)C | -5.7 | -3.2 | 0.4 | -9.8 | 0.2 | 31.2*
Cc1ccc(C(=O)Nc2ccc(N3CCOCC3)nc2N2CCOCC2)cc1 | -14.9 | -0.3 | 0.7 | 0.7 | 0.7 | 28.4*
Cc1ccc(-n2ncc3c2CCCC3NC(=O)c2ccoc2)cc1C (stereo unspecified) | . | . | . | 23.7 | . | -0.5
O=C(Nc1ncn[nH]1)c1cc([N+](=O)[O-])ccc1Cl | . | . | . | 0.8 | . | 30.0*
c1ccc(-c2nnc(OCc3cccnc3)c3ccccc23)cc1 | 5.6 | 0.0 | 1.3 | 0.8 | -1.3 | 2.0
CCn1c(=O)n(CC)c2cc(N3CCCC3)c(NC(=O)c3ccc(C)c([N+](=O)[O-])c3)cc21 | . | . | . | 3.5 | . | 29.2*
Cc1c(/C(O)=C2/C(=O)C(=O)N(CCN3CCOCC3)C2c2ccccn2)cnn1-c1ccccc1 (stereo unspecified) | -9.3 | -12.3 | -0.2 | 8.3 | -0.6 | -2.8
CCOC(=O)c1sc(NC(=O)CSc2nc(C)cc(C)n2)c(C#N)c1C | -2.7 | 2.0 | -0.1 | . | 0.3 | -0.8
Oc1ccc(Br)cc1C=Nc1ccc(Cl)cc1 | 1.8 | -8.7 | -12.2 | -6.9 | -0.5 | -0.1
Cc1ccc(-c2c3c([nH]c(=S)c2C#N)CCCC3)o1 | 1.2 | -7.0 | -1.7 | . | -0.2 | 30.9*
COc1ccc(Nc2n[nH]c(C)c2[N+](=O)[O-])cc1 | -15.2 | 2.9 | 1.9 | -2.3 | 3.6 | 0.1
CC(=O)NC1=C(Nc2ccc(N(C)C)cc2)C(=O)c2ccccc2C1=O | . | . | . | -2.2 | . | 29.0*
O=C(Nc1ccccc1F)C(=Cc1sc(N2CCOCC2)nc1-c1ccccc1)C(=O)Nc1ccccc1F | -12.1 | -5.1 | 3.2 | 67.9* | -0.6 | -3.9
CCOc1ccc(CCNC(=O)COC(=O)CSc2ccccc2C)cc1OCC | . | . | . | 31.2 | . | -4.8
COc1ccc2cc(/C(C)=N/NC(=S)Nc3cc(S(=O)(=O)N4CCOCC4)ccc3N3CCOCC3)ccc2c1 | -44.8 | 2.6 | -0.9 | 26.4 | 0.0 | 29.7*
SMILES | TbHK1 inh | RBBP9 inhibitor | TNF death inh | Hep lipid drop | L929 necroptosis | M18AAP inhibitor
CCCOC(=O)c1c(-c2ccc(C)cc2C)csc1NC(=O)C1C2CCC(O2)C1C(=O)O (stereo unspecified) | 10.9 | 0.4 | 0.4 | -62.3 | 0.0 | 29.6*
O=C(O)c1cccc(N/N=C/c2cn(-c3ccccc3)nc2-c2cccs2)c1 | 2.7 | -4.4 | -0.8 | -0.6 | 1.6 | 30.8*
O=C(CCN1CCOCC1)NNC(=S)NC(=O)c1ccc(Br)cc1 | 6.9 | -12.5 | -1.2 | 0.2 | -0.7 | 29.6*
CCOC(=O)c1c(C)[nH]c(C)c1C(=O)COC(=O)c1cc2ccccc2cc1O | -7.6 | -3.4 | 0.7 | -8.7 | 0.1 | 53.1*
O=C(NCCO)Nc1ccc2nsnc2c1 | -9.8 | 12.2 | 2.2 | 11.7 | 1.1 | -1.2
O=C(Nc1nccs1)c1ccccc1Br | . | . | . | -2.0 | . | 3.1
CCOCCCn1c(=S)[nH]c2cc(C(=O)NC3CCCC(C)C3C)ccc2c1=O (stereo unspecified) | . | . | . | 9.4 | . | -3.5
CCN(CC1CCCO1)C(=O)CCc1nnc(CCc2ccccc2OC)o1 (stereo unspecified) | . | . | . | -47.1 | . | 4.9
CCN(CC)c1ccc(N=Nc2ncn[nH]2)cc1 | -3.0 | -7.0 | -5.5 | 8.2 | 39.0 | 30.4*
COc1ccc2[nH]c(C(=O)O)c(NS(=O)(=O)c3ccc(C)cc3C)c2c1 | . | . | . | 15.4 | . | -9.4
NC(=S)N/N=C/c1ccc2cccc(OCc3ccccc3)c2n1 | . | . | . | -27.5 | . | 43.5*
O=C(CCSc1ccccn1)c1ccccc1 | -11.2 | -1.6 | 1.2 | -10.8 | 0.2 | 55.0*
CCc1ccc(O)c(N=Cc2ccccc2O)c1 | 8.2 | -7.8 | -1.0 | 2.8 | 0.8 | 24.1
CS(=O)(=O)CCC(C(=O)O)N1C(=O)c2ccc(Oc3ccc(Cl)cc3)cc2C1=O (stereo unspecified) | . | . | . | 5.2 | . | 2.0
CSc1nc2ccccc2n1CC(=O)Nc1ccccc1 | 9.2 | 2.4 | -3.9 | . | -0.5 | -6.0
CCOc1cc(C2C3=C(CC(C)(C)CC3=O)N(CCCOC)C3=C2C(=O)CC(C)(C)C3)ccc1O | . | . | . | -2.8 | . | 31.2*
NC(=O)C1CCN(C(=O)C2CCN(S(=O)(=O)c3ccccc3)CC2)CC1 | 5.6 | 1.3 | 0.6 | . | 0.2 | -6.4
Nc1nc(NCCCN2CCOCC2)nc(Nc2ccccc2F)c1[N+](=O)[O-] | -65.4 | -4.3 | -0.9 | 22.6 | 0.3 | 7.9
COc1ccc(CN2CCN(C(=O)c3cccs3)CC2)cc1Br | 5.6 | -5.7 | -1.7 | . | -0.3 | 29.2*
CCOC(=O)C1=C(C)N=c2s/c(=C3\C(=O)Nc4ccccc43)c(=O)n2C1c1ccc2c(c1)OCO2 (stereo unspecified) | -10.1 | 2.0 | -3.3 | 58.6* | 0.8 | -19.9
C#CCOc1ccc(C2C3=C(CC(C)(C)CC3=O)N(CC(=O)O)C3=C2C(=O)CC(C)(C)C3)cc1OC | . | . | . | 8.5 | . | 31.6*
O=C(CN(c1ccccc1)S(=O)(=O)c1ccccc1[N+](=O)[O-])NN=C1CCCCCCC1 | 4.8 | -10.3 | -2.2 | . | 0.0 | -5.2
Cc1ccc(NC(=O)c2ccc3nc(N4CCOCC4)sc3c2)c(Cl)c1 | . | . | . | 0.8 | . | 29.3*
N#Cc1ccccc1Sc1ccccc1C(=O)OCc1nnc(-c2ccccc2)o1 | 58.1* | -9.1 | 0.7 | 1.8 | -0.2 | 0.8
